# Assays:
# [1] = target: T1, Progesterone receptor (Homo sapiens) (UniProt P06401); experiment: Agonist efficacy for human progesterone receptor (hPR) was compared to that of progesterone (100%); format: functional
# T1 sequence (whole entry): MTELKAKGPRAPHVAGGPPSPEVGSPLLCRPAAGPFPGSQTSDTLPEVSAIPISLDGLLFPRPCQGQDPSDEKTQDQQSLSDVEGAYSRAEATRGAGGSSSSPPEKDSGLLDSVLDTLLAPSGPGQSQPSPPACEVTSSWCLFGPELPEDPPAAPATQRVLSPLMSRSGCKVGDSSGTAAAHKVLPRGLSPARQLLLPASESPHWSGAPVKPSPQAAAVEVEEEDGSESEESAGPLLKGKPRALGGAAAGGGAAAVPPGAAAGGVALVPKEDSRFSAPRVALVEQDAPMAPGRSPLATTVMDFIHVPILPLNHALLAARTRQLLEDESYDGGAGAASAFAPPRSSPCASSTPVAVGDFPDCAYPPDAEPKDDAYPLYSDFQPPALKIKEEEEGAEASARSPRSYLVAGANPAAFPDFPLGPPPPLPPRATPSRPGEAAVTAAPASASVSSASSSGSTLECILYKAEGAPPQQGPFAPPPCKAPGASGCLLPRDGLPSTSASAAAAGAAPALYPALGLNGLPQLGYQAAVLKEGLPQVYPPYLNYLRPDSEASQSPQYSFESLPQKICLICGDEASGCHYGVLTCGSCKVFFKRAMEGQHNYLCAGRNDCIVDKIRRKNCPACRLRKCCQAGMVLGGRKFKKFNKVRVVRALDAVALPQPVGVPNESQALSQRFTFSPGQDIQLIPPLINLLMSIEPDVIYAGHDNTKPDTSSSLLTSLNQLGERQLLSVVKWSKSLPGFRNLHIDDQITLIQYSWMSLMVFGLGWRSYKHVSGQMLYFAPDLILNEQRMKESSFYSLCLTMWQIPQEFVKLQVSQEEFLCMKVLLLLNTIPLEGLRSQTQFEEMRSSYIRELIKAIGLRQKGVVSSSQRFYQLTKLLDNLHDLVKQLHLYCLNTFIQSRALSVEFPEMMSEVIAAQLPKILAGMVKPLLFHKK
# Method in brief: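 Cotransfection assay in CV-1 cells transiently transfected by calcium phosphate coprecipitation with hPR plasmid, MTV-LUC reporter, pRS-β-Gal and filler DNA. Full dose–response curves from 10^-12 to 10^-5 M were run. […] Values are the mean of at least three experiments with triplicate determinations, or of two experiments, or a single experiment.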
# Progesterone receptor [2] = target: T2, Progesterone receptor (Homo sapiens, UniProt P06401); experiment: Agonistic activity to the human progesterone receptor (hPR)assayed in CV-1 cells in cotransfection assay.; format: functional, cell-based
# T2 sequence (P06401 whole entry): T1 sequence (whole entry)
# Progesterone receptor [3] = target: T2, Progesterone receptor; experiment: Antagonistic activity was determined in Human progesterone receptor(hPR) of CV-1 cells in cotransfection assay.; format: functional, cell-based
# [4] = target: T3, Mineralocorticoid receptor (Homo sapiens, UniProt P08235); experiment: Antagonistic activity was determined in Human mineralocorticoid receptor(hMR) of CV-1 cells in cotransfection assay.; format: functional, cell-based
# T3 sequence (P08235 whole entry): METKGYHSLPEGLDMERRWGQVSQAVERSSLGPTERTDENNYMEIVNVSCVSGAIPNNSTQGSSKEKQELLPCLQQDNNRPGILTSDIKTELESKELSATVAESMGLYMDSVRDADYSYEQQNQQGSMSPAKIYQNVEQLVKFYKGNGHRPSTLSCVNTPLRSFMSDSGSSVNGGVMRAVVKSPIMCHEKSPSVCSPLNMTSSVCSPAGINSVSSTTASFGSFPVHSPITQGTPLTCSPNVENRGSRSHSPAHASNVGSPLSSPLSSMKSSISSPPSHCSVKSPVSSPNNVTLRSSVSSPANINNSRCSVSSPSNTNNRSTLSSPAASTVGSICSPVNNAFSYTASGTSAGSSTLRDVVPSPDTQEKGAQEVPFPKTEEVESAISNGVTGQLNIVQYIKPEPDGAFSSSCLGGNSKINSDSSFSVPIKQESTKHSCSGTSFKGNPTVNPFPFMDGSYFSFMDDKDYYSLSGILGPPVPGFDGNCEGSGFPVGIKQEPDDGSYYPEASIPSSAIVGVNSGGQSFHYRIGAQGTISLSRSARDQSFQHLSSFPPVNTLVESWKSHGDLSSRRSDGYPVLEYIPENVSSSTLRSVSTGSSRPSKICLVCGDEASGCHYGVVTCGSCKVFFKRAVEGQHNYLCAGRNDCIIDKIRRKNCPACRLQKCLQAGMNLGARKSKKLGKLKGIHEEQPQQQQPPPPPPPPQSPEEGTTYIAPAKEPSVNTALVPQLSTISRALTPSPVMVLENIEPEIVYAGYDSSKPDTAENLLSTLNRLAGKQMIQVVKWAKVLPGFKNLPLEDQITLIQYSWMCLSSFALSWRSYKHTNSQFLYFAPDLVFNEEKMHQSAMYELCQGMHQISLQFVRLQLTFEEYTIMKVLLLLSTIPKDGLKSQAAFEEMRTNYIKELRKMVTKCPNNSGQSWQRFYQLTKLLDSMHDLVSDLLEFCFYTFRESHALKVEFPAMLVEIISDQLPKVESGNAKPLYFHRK
Efficacy [1] [%],EC50 (Progesterone receptor [2]) [nM],IC50 (Progesterone receptor [3]) [nM],IC50 [4] [nM],SMILES
68,14,> 10000,2030,CC1=CC(C)(C)Nc2ccc3c(c21)C(c1ccc(Cl)c(C)c1)Oc1ccccc1-3 (configuration not stated)
57,50,> 10000,> 10000,CC1=CC(C)(C)Nc2ccc3c(c21)C(c1cc(Cl)cc(Cl)c1)Oc1ccccc1-3 (configuration not stated)
59,14,3140,977,CC1=CC(C)(C)Nc2ccc3c(c21)C(c1ccc(Br)cc1)Oc1ccccc1-3 (configuration not stated)
83,16,> 10000,1000,CC1=CC(C)(C)Nc2ccc3c(c21)C(c1ccc(C)c(F)c1)Oc1ccccc1-3 (configuration not stated)
77,8,1140,1070,CC1=CC(C)(C)Nc2ccc3c(c21)C(c1cccc(Br)c1)Oc1ccccc1-3 (configuration not stated)
66,18,720,1060,CC1=CC(C)(C)Nc2ccc3c(c21)C(c1ccc(Cl)c(Cl)c1)Oc1ccccc1-3 (configuration not stated)
65,17,1100,> 10000,CC1=CC(C)(C)Nc2ccc3c(c21)C(c1cc(C)cc(Br)c1)Oc1ccccc1-3 (configuration not stated)
96,13,> 10000,2220,CC1=CC(C)(C)Nc2ccc3c(c21)C(c1cccc(C(F)(F)F)c1)Oc1ccccc1-3 (configuration not stated)
59,37,250,1590,CC1=CC(C)(C)Nc2ccc3c(c21)C(c1ccc(C)cc1)Oc1ccccc1-3 (configuration not stated)
59,17,> 10000,1360,CC1=CC(C)(C)Nc2ccc3c(c21)C(c1ccc(Cl)c(F)c1)Oc1ccccc1-3 (configuration not stated)

SMILES,Efficacy [1] [%],EC50 (Progesterone receptor [2]) [nM],IC50 (Progesterone receptor [3]) [nM],IC50 [4] [nM]
CC1=CC(C)(C)Nc2ccc3c(c21)C(c1cccc(Cl)c1)Oc1ccccc1-3 (configuration not stated),76,18,930,748
CC1=CC(C)(C)Nc2ccc3c(c21)C(c1ccc(Cl)cc1)Oc1ccccc1-3 (configuration not stated),–,14,600,1520

# — ChEMBL document CHEMBL1131454 (J Med Chem, 1998)
